A selection: hits, their analogues and other compounds. The true share with any hit is near 12%.
Cl transport mod: modulators of human KCC2 chloride dependent transport. 2.2% of 190,000 active. KCC2 cells, thallium flux FluoZin-2 fluorescence. Q9H2X9. B-score of Tl+ flux slope (higher = more flux/activation; lower = inhibition) at 10 µM. AID 1456;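 active = thallium flux slope and its plate-corrected score both differing from the plate sample mean at a set confidence after two filtering rounds, in either direction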;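 also: slope of fluorescence scaled to starting intensity during 10 to 20 s after thallium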
Diaphorase inh: diaphorase inhibition or chemical oxidation counter-screen | inhibition, % at 20 µM | 0.69% of 190,000 active | AID 1217 | diaphorase resazurin-to-resorufin fluorescence, NADH, 16 min; bacterial (C. kluyveri) enzyme, not human;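 active = primary screen inhibition at 20 µM above a set limit, cut at about 50% in these data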;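 also: plate controls were DMSO with full reaction for no effect and wells lacking NADH for full effect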
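Assay system: diaphorase enzyme from Clostridium kluyveri; Input: enzyme working solution with 0.14 U/mL diaphorase; Timing: 16 min at room temperature; Technique: resorufin fluorescence, excitation 544 nm, emission 590 nm; Benchmarks: positive control minus NADH, DMSO neutral control.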
WT yeast gro inh: growth inhibition of WT yeast, mitochondrial fusion screen; mitochondrial fusion phenotypic screen, WT strain; inhibition, % at 10 µM; 2.1% of 190,000 active; AID 1362; in the data active = inhibition above about 58%; tested in S. cerevisiae
Diaph act CS: diaphorase activation or chemical reduction counter-screen; Diaphorase/resazurin coupled assay, resorufin fluorescence, 16 min; hits give high values; 1 = vehicle wells, 0 = NADH-free wells; activation factor at 20 µM; 0.005% of 190,000 active; AID 1229;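 active = diaphorase activity raised at least twofold by the compound at 20 µM; inactive = activation factor below 2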
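Material: Purified diaphorase enzyme from Clostridium kluyveri | Buffer or medium: 50 mM HEPES pH 7.4 with 4.542 mM MgCl2, 0.005% Tween 20 | Times: 16 min enzyme reaction, ambient temperature | Signal: Red resorufin fluorescence at 544/590 nm excitation/emission | Measure: Increased resorufin signal from activators or reducing compounds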
ROMK mod: modulates human ROMK potassium channel activity | B-score at 10 µM | P48048 | Tet-inducible ROMK, thallium flux fluorescence; actives lie on both sides | 2% of 130,000 active | AID 1918;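 active = signal ratio slope over the read window, or its plate-corrected B-score, at least 3 SD from the plate mean, either direction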;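 also: B-score of the F/F0 ratio slope over 7 to 12 s after thallium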
Target sequence (P48048 whole entry, looked up): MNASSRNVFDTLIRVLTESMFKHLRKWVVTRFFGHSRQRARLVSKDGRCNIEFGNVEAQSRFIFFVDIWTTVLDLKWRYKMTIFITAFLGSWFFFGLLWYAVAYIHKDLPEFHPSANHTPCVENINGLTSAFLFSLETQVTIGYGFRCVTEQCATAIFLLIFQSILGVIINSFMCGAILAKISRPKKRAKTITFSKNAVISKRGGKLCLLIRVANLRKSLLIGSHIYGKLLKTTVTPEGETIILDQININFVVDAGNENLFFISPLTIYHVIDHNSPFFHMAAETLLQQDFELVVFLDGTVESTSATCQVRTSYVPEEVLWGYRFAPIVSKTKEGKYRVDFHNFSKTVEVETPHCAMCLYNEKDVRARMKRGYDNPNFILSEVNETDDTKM
L major viab: reduces viability of Leishmania major promastigotes; resazurin fluorescence viability; inhibition, % at 10 µM; 9% of 200,000 active; in the data active = inhibition above about 50%;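 also: promastigotes grown with compound for 44 hours at 28 °C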
* hit, by the source's call; i = inactive; x = not tested or not shown.

SMILES	Cl transport mod	Diaphorase inh	WT yeast gro inh	Diaph act CS	ROMK mod	L major viab
CCN1CCN(C(=S)NCCc2ccccc2)CC1	0.415	0.7	3.7	1	x	86.2*
CCn1c(=O)cc(SCC(=O)Nc2cccc(C)n2)c2ccccc21	-1.75	9.8	10.6	0.9	-0.0175	1.2
Cc1ccc(C(=O)c2no[n+]([O-])c2C(=O)c2ccc(C)cc2)cc1	-1.96	0.6	-0.7	1	-5.08*	-2.7
CCCC(=O)NC(=S)Nc1ccc(N2CCN(C(=O)c3cccs3)CC2)cc1	-0.0211	14.1	0.8	0.9	-0.33	-5.2
Cc1ccc2cc(CN(Cc3nnnn3C3CCCC3)C3CCCCC3)c(=O)[nH]c2c1C	-0.814	4.1	-17.3	1	x	-3.0
COC(=O)c1cc(OC)c(OC)cc1NCC(=O)Nc1ccc(OC)c(OC)c1	0.124	16.4	-2.4	0.8	x	53.0*
CC(C)c1nc(N2CCOCC2)c(C#N)c2c1CCCC2	x	16.9	74.4*	0.8	x	3.1
O=C(Nc1ccccn1)c1ccc2c(c1)OCCO2	-0.759	11.8	14.6	0.9	0.763	-0.1
CCC(C)(C)n1nnnc1C(c1ccc2ncccc2c1)N1CCN(c2ccc(O)cc2)CC1 (centres undefined)	0.0952	x	x	x	x	x
COc1ccc(C(=O)Cc2ccc(OC)c(OC)c2)c(OC)c1	-1.64	9.5	-7.3	0.9	-1.19	-1.5
CC1CCCC(NC(=O)c2cn(C)c3ccc(S(=O)(=O)N4CCCC4)cc3c2=O)C1C (centres undefined)	-1.03	17.0	-15.7	0.8	x	62.9*
COc1ccccc1NC(=S)N(C(C)C)C(C)c1ccccn1 (centres undefined)	0.309	4.0	11.1	1	-0.496	6.5
CC1CCCN(C/C=C/c2ccccc2[N+](=O)[O-])C1 (centres undefined)	x	8.3	-4.3	0.9	-0.000811	87.9*
Cc1ccc(C(=O)/C=C/c2cn(CN3CCN(C)CC3)c3ccccc23)cc1	0.162	7.6	84.0*	0.9	1.09	2.6
O=C(c1ccccc1)C1CN(Cc2ccccc2)CCC1(O)c1ccccc1 (centres undefined)	-0.249	22.0	34.5	0.8	-0.183	62.2*
Cc1cc(N2CCCC2)c(F)cc1/C=C\[N+](=O)[O-]	-1.45	1.2	23.4	1	-1.75	52.4*
Cc1ccc(-c2ccc(/C=N/N=C3/NC(=O)C(CC(=O)O)S3)o2)c([N+](=O)[O-])c1 (centres undefined)	-3.47	28.3	-6.3	0.7	0.78	99.8*
COCCCn1c(SCCc2ccccc2)nc2cc(OC)c(OC)cc2c1=N	0.056	10.3	37.0	0.9	1.84	50.9*
CCCCC(=O)NC(c1cccs1)c1cc(Cl)c2cccnc2c1O (centres undefined)	0.866	-6.5	-16.3	1.1	0.899	98.5*
CC1(C)CC(=O)c2c(oc3cc(O)c(O)cc23)C1	0.124	47.6	-24.3	0.5	-0.0504	84.4*
Cn1c(SCC(=O)N2CCCC2=O)nnc1-c1ccccc1F	-0.0117	5.3	-1.5	0.9	0.858	-8.1
Cn1c(=O)c2c(nc(SCC(=O)N3c4ccccc4CCc4ccccc43)n2C)n(C)c1=O	x	13.9	5.1	0.9	0.87	51.8*
CC(C)(C)NC(=O)CN(C(=O)Cn1nnc(-c2ccc(Cl)cc2)n1)C1CCN(Cc2ccccc2)CC1	-0.00224	11.9	18.0	0.9	-0.776	9.4
COc1ccc(Sc2nc(-c3ccccn3)ncc2OC)cc1	-0.42	-19.7	63.0	1.2	-0.0828	100.5*
CCC(Sc1nc2ccccc2o1)C(=O)Nc1nnc(C)s1 (centres undefined)	-1.02	20.5	-1.5	0.8	0.0833	55.5*
SMILES	Cl transport mod	Diaphorase inh	WT yeast gro inh	Diaph act CS	ROMK mod	L major viab
COc1ccc(NS(=O)(=O)c2cc(NC(=O)c3ccco3)ccc2N2CCCCC2)cc1	-0.229	22.9	28.0	0.8	x	28.6
Cc1nc(N2CCN(C)CC2)c2sc(=S)n(-c3ccccc3)c2n1	0.269	6.1	7.9	0.9	x	3.4
COc1cc(CN2CCCC(CO)(Cc3cccc(Cl)c3)C2)cc2c1OCO2 (centres undefined)	x	16.5	23.0	0.8	-0.0899	73.1*
CN(c1ccc(OCC(=O)OCC(=O)c2c(N)n(C)c(=O)n(C)c2=O)cc1)S(=O)(=O)c1ccc2ccccc2c1	-0.137	48.1	-8.2	0.5	0.123	9.6
CCOC(=O)c1ccc(NC(=O)CSc2nc3ncccc3[nH]2)cc1	0.157	20.1	-13.5	0.8	-1.22	62.5*
O=C(c1cccc(C(=O)N2CCN(Cc3ccccc3)CC2)c1)N1CCN(Cc2ccccc2)CC1	-3.51	12.3	4.1	0.9	x	-6.7
O=C(c1cccc(S(=O)(=O)N2CCc3ccccc3C2)c1)N1CCN(c2ccc(O)cc2)CC1	-1.42	19.7	1.3	0.8	-0.0991	65.2*
O=C(CSc1ncccn1)NC(=O)c1ccccc1	-0.186	-3.0	-5.7	1	x	1.3
CCC(Sc1nnc2c3ccccc3n(CC)c2n1)C(=O)Nc1sc2c(c1C#N)CCCC2 (centres undefined)	-0.414	25.8	1.1	0.7	-0.346	25.5
CCOC(=O)c1c(NC(=O)C(C)N2CCN(C(=O)c3ccco3)CC2)sc2c1CCCC2 (centres undefined)	-0.81	4.9	69.6*	1	0.456	39.6
COc1cc(OC)cc(C(=O)N[C@H](C(=O)Nc2ccccc2N2CCOCC2)C(C)C)c1	0.213	6.9	-9.0	0.9	1.17	-0.2
Cc1ccc(C2(c3noc(CN(C)Cc4cnn(C)c4)n3)CCCC2)cc1	0.279	18.1	15.1	0.8	0.856	5.6
O=C(CNC(=O)c1ccccc1O)N/N=C/c1cc(Br)ccc1OC(=O)/C=C/c1ccco1	-0.248	8.5	30.1	0.9	0.121	68.2*
ClC(Cl)(Cl)c1nc(N/N=C/c2ccncc2)c2ccccc2n1	0.925	-7.5	17.1	1.1	-0.303	-4.0
Cc1noc(C)c1S(=O)(=O)N1CCC(C(=O)NCCN2CCC(C)CC2)CC1	1.11	8.8	-10.4	0.9	-0.0302	17.6
Cc1ccc2nc(C)cc(Nc3ccc([N+](=O)[O-])cc3)c2c1	-1.06	-63.8	18.1	1.6	1.9	100.5*
COc1ccc(CN2CCN(c3ccccn3)CC2)cc1OCc1ccccc1	-0.0115	15.2	13.1	0.8	x	72.5*
Cc1cc(C)c(-c2noc(C(=O)OC(C)(C)C)c2C(=O)OC(C)(C)C)c(C)c1	-0.403	11.6	65.6*	0.9	1.05	14.1
COc1ccc(Cl)cc1-n1c(C)cc(C(=O)O)c1C	0.0175	-6.0	16.6	1.1	1.6	-9.4
Cc1cc(Cl)c(OCCCSc2nc(C)cc(=O)[nH]2)c(Br)c1	-0.366	12.2	-1.9	0.9	x	-8.2
Cc1sc(NC(=O)CCl)c(C(=O)c2ccccc2)c1C	x	11.6	-17.2	0.9	x	100.6*
CN(C)CCCN(C(=O)COc1ccccc1)c1nc2ccc(Cl)cc2s1	0.798	-0.1	25.6	1	-0.827	13.1
O=C(N1CCOCC1)N1CCC(c2nc(-c3ccc(S(=O)(=O)N4CCOCC4)cc3)no2)CC1	x	12.6	-14.7	0.9	-0.336	11.3
CCc1ccc(NC(=O)CSc2nc3ccccc3c(=O)n2CCCC(=O)NCCCN2CCOCC2)cc1	-0.012	10.9	-4.2	0.9	-0.838	1.6
CS(=O)(=O)N(Cc1ccccc1)c1ccc(C(=O)Nc2cccnc2)cc1	-0.407	7.6	-11.7	0.9	-0.225	0.7
C(=N\N1CCN(C2c3ccccc3-c3ccccc32)CC1)/c1ccccn1	0.851	2.6	66.7*	1	x	-3.3
CC(=O)OC1CSC2c3ccccc3C(=O)N2Cc2sccc21 (centres undefined)	-0.539	8.5	-7.6	0.9	x	4.0
CC(C)(C)C(=O)NC(=S)Nc1ccccn1	i	20.7	19.6	0.8	-1.74	-7.8

Compound activity as filed in PubChem.
